High-throughput results from PubChem BioAssay.
The list is not random: actives were taken first. Their share in the collection is about 2.7%.
SIAE inh: inhibitors of human sialic acid acetylesterase SIAE; SIAE FP-Rh probe binding, fluorescence polarization; 370,000 compounds, 0.69% hits; inhibition, % at 9.66 µM; AID 1053197;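 active = inhibition above a cutoff: mean of compounds within the control limits plus 3 SD of those, cut at about 17% in these data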;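 also: 0% = plate median of compound wells and 100% = probe without SIAE protein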
TCR-CD3 inh: human TCR-CD3 binding inhibition; inhibition, % at 9.4 µM; TAMRA-labeled TCR probe fluorescence, biochemical; 360,000 compounds, 0.37% hits; in the data active = inhibition above about 19%;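 also: recombinant mutant TCR 2C K166C tagged with TAMRA read by polarization; 0% = receptor in buffer alone and 100% = receptor with positive control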
PRMT1 inh: inhibitors of human PRMT1 | recombinant PRMT1, activity-based probe fluorescence polarization | Q99873 | inhibition, % at 2.79 µM | 370,000 compounds, 1.3% hits;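 active = inhibition above about 21% made by adding two undisclosed values, limit read from the data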
Target sequence (Q99873 whole entry, looked up): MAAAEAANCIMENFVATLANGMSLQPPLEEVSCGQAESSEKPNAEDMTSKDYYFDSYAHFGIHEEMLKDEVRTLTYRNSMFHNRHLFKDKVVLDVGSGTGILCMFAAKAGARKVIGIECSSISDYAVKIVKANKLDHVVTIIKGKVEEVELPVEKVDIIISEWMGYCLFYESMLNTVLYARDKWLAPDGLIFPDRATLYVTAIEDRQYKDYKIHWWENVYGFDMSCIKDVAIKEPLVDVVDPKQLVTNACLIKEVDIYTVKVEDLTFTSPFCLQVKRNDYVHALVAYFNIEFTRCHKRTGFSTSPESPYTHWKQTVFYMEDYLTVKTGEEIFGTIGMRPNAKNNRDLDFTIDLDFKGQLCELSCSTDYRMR
ABHD4 inh: inhibits mouse alpha/beta hydrolase domain 4. Q8VD66. purified mABHD4, FP-Rh probe fluorescence polarization. inhibition, % at 8.92 µM. 370,000 compounds, 0.54% hits. AID 720543;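 active = inhibition exceeding the mean over every tested compound plus 3 SD, cut at about 30% in these data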;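 also: 0% = plate median of compound wells and 100% = S159A mutant with DMSO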
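Assay system: Wild-type mouse ABHD4 protein | Medium: HEPES pH 7.0 buffer, 150 mM NaCl, 0.01% Pluronic F-127 | Incubation: Enzyme–compound pre-incubation 45 min, then probe 60 min, both 25 °C | Technique: Fluorescence polarization with parallel and perpendicular emission, 525/598 nm | Evaluation: % inhibition of FP-Rh probe binding versus controls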
HTRA1 inh: inhibitors of human serine peptidase HTRA1 | recombinant HTRA1, FP-rhodamine activity-based probe, fluorescence polarization | inhibition, % at 5.96 µM | 340,000 compounds, 0.5% hits; in the data active = inhibition above about 36%;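 also: 0% = enzyme with DMSO and 100% = wells lacking enzyme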
mABHD4 conf: confirmation of mouse ABHD4 inhibitors; shares compounds with ABHD4 inh; purified mABHD4, FP-Rh probe fluorescence polarization; inhibition, % at 8.92 µM; 1,800 compounds, 55% hits;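 active = mean inhibition across replicates above the hit cutoff set in the primary screen, cut at about 30% in these data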;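 also: 0% = wild-type ABHD4 with DMSO and 100% = catalytically dead S159A mutant with DMSO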
An asterisk follows results filed as active.

`Cc1ccc(C)c(N=Nc2nc3ccccc3n2C)c1` gave SIAE inh 9, TCR-CD3 inh 5, PRMT1 inh 3, ABHD4 inh 13 and HTRA1 inh 11.
For O=C(COc1ccccc1)Nc1nc2cc3c(cc2s1)OCO3 the results were SIAE inh -9, TCR-CD3 inh 5, PRMT1 inh -4, ABHD4 inh 36*, HTRA1 inh -3 and mABHD4 conf 40*.
`O=c1cc(CSc2ccc(Cl)cc2)[nH]c2[nH]n(-c3ccccc3)c(=O)c12` gave SIAE inh 14, TCR-CD3 inh 10, PRMT1 inh 24*, ABHD4 inh 47*, HTRA1 inh 20 and mABHD4 conf 26.
CCN(CC)S(=O)(=O)c1ccc(N2CCCC2)c(C(=O)OCC(=O)N2CCCC2)c1 was read as SIAE inh -2, TCR-CD3 inh 10, PRMT1 inh -1, ABHD4 inh 4 and HTRA1 inh 4.
`COc1cc2c(c(OC)c1)C(=O)O[C@H](C)C[C@@H]1O[C@H]1CCCCC(=O)C2` gave SIAE inh -1, PRMT1 inh 3 and ABHD4 inh 1.
For O=C(O)c1[nH]c2ccccc2c1C(c1c(F)cccc1Cl)c1c(C(=O)O)[nH]c2ccccc12 the results were SIAE inh 5, TCR-CD3 inh 10, PRMT1 inh 2, ABHD4 inh 42*, HTRA1 inh -3 and mABHD4 conf 50*.
Screening O=C(OCc1nnc(-c2ccccc2)o1)c1cc(S(=O)(=O)N2CCOCC2)ccc1F returned SIAE inh 1, TCR-CD3 inh 3, PRMT1 inh 1, ABHD4 inh 4 and HTRA1 inh -4.
Cc1nc(NC(=O)COc2ccccc2)sc1C(=O)Nc1cccc(Cl)c1 was read as SIAE inh -7, TCR-CD3 inh 7, PRMT1 inh 0, ABHD4 inh 43*, HTRA1 inh -20 and mABHD4 conf 33*.
`O=C(O)c1[nH]c2ccccc2c1C(c1cc(Br)ccc1O)c1c(C(=O)O)[nH]c2ccccc12` gave SIAE inh 4, TCR-CD3 inh 9, PRMT1 inh 2, ABHD4 inh 43*, HTRA1 inh 1 and mABHD4 conf 47*.
Screening Cc1ccccc1Nc1c(-c2ccccn2)nc2ccccn12 returned SIAE inh 10, TCR-CD3 inh 2, PRMT1 inh -3, ABHD4 inh 12 and HTRA1 inh 8.
Screening COc1ccc(NC(=O)c2sc(NC(=O)COc3ccccc3)nc2C)cc1 returned SIAE inh -9, TCR-CD3 inh -1, PRMT1 inh -2, ABHD4 inh 50*, HTRA1 inh -5 and mABHD4 conf 60*.
`CCOC(=O)c1c(-c2ccc(-c3ccccc3)cc2)csc1NC(=O)CNCCN(C)C` gave SIAE inh 11, TCR-CD3 inh -9, PRMT1 inh 3, ABHD4 inh 30*, HTRA1 inh 30 and mABHD4 conf 43*.
For COc1ccccc1C(=O)NCCC(=O)NNC(=O)Cn1ccc(C(F)(F)F)n1 the results were SIAE inh -1, TCR-CD3 inh 4, PRMT1 inh 0, ABHD4 inh 5 and HTRA1 inh -1.
Screening F[B-](F)(F)COc1ccccc1 returned SIAE inh 3, TCR-CD3 inh -1, PRMT1 inh 2, ABHD4 inh 68*, HTRA1 inh -3 and mABHD4 conf 36*.
Screening Oc1cccc2c(NC(=S)Nc3ccc(OC(F)F)cc3)cccc12 returned SIAE inh 14, TCR-CD3 inh -3, PRMT1 inh 8, ABHD4 inh 34*, HTRA1 inh 16 and mABHD4 conf 11.
COc1ccc(Cl)cc1NS(=O)(=O)c1ccc2c(c1)NC(=O)CCS2 was read as SIAE inh -2, TCR-CD3 inh -2, PRMT1 inh 5, ABHD4 inh 32*, HTRA1 inh 5 and mABHD4 conf 26.
Screening Cc1cccc2cc(/C=N/Nc3ccc(C(=O)O)cc3)c(Cl)nc12 returned SIAE inh -3, TCR-CD3 inh 12, PRMT1 inh 6, ABHD4 inh 38*, HTRA1 inh -1 and mABHD4 conf 44*.
O=C(/C=C/c1ccco1)N1CCC(Cc2ccccc2)CC1 was read as SIAE inh -16, TCR-CD3 inh 10, PRMT1 inh 3, ABHD4 inh 5 and HTRA1 inh -3.
Screening COc1ccc(C(=O)N[C@H](C(=O)OCCCOC(=O)[C@@H](NC(=O)c2ccc(OC)cc2)C(C)C)C(C)C)cc1 returned SIAE inh 9, TCR-CD3 inh -3, PRMT1 inh 0, ABHD4 inh 7 and HTRA1 inh -7.
Screening CCOC(=O)C1=CCN(S(=O)(=O)c2ccc(Cl)cc2)C1c1cccc(Br)c1 (stereo not given) returned SIAE inh -1, TCR-CD3 inh 7, PRMT1 inh -1 and ABHD4 inh -2.
`CCCCc1nnc(NC(=O)C2CC(=O)N(Cc3ccccc3)C2)s1` (stereo not given) gave SIAE inh -9, TCR-CD3 inh 4, PRMT1 inh -2, ABHD4 inh -1 and HTRA1 inh 3.
`COc1ccc(Nc2nc(NC(C)(C)C)nc(N3CCCC3)n2)c(OC)c1` gave SIAE inh 14, TCR-CD3 inh 0, PRMT1 inh -1, ABHD4 inh 34*, HTRA1 inh 6 and mABHD4 conf 48*.
`Nc1ccc(C(=O)Nc2ccc3c(O)cc(S(=O)(=O)O)cc3c2)cc1` gave SIAE inh -16, TCR-CD3 inh 7, PRMT1 inh 7, ABHD4 inh 36*, HTRA1 inh 6 and mABHD4 conf 25.
`CC1(C(=O)NCc2ccccc2)CN(S(C)(=O)=O)CC(=O)N1Cc1ccco1` (stereo not given) gave SIAE inh 5, TCR-CD3 inh 6, PRMT1 inh -4 and ABHD4 inh 1.
C#CCN1CC(N(C)CCOC(=O)CCCc2ccccc2)CS1(=O)=O (stereo not given) was read as SIAE inh 4, PRMT1 inh -1 and ABHD4 inh 5.
O=S(=O)(Nc1ccc(-c2nc3cccnc3s2)cc1)c1cccs1 was read as SIAE inh -5, TCR-CD3 inh 5, PRMT1 inh -6, ABHD4 inh -9 and HTRA1 inh -6.
Screening O=c1[nH]n2c(=O)c3c([nH]c2c1N=Nc1cccc(C(F)(F)F)c1)CCCC3 returned SIAE inh -10, TCR-CD3 inh -1, PRMT1 inh 2, ABHD4 inh 59*, HTRA1 inh 36 and mABHD4 conf 66*.
`c1cc2c(cc1C1CCCCC1)c1c3n2CCCNC3CCC1` (stereo not given) gave SIAE inh 10, TCR-CD3 inh 4, PRMT1 inh -2, ABHD4 inh 36*, HTRA1 inh 26 and mABHD4 conf 57*.
`CC(C)(C)c1ccc(S(=O)(=O)Nc2noc3ccccc23)cc1` gave SIAE inh 5, TCR-CD3 inh 0, PRMT1 inh 3, ABHD4 inh 30*, HTRA1 inh -1 and mABHD4 conf 16.
For CCC(C(=O)NC1CCCC1)n1c(-c2cc3ccccc3[nH]2)nc2ccccc21 (stereo not given) the results were SIAE inh 3, TCR-CD3 inh 0, PRMT1 inh 1 and ABHD4 inh -5.
Screening COc1ccc(-c2noc(CCC(=O)N3CCN(c4ccccc4Br)CC3)n2)cc1 returned SIAE inh -4, TCR-CD3 inh -5, PRMT1 inh -2, ABHD4 inh -7 and HTRA1 inh -26.
